Test results taken from ChEMBL document CHEMBL1157034, “Synthesis of 1-benzyl-3-(5-hydroxymethyl-2-furyl)selenolo[3,2-c]pyrazole derivatives as new anticancer agents” (Eur J Med Chem, 2010).

Columns and labels:
Assay type in all cases: functional
HT-29 = assay: Antitumor activity against human HT-29 cells after 48 hrs by MTT assay; conditions: HT-29, 48 h
TK-10 = assay: Antitumor activity against human TK10 cells after 48 hrs by MTT assay; conditions: TK-10, 48 h
UACC-62 = assay: Antitumor activity against human UACC62 cells after 48 hrs by MTT assay; conditions: UACC-62, 48 h
786-0 = assay: Antitumor activity against human 786-0 cells after 48 hrs by MTT assay; conditions: 786-0, 48 h
T47D = assay: Antitumor activity against human T47D cells after 48 hrs by MTT assay
SF-268 = assay: Antitumor activity against human SF268 cells after 48 hrs by MTT assay; conditions: SF-268, 48 h
DU-145 = assay: Antitumor activity against human DU145 cells after 48 hrs by MTT assay; conditions: DU-145, 48 h
UO-31 = assay: Antitumor activity against human UO31 cells after 48 hrs by MTT assay; conditions: UO-31, 48 h
MOLT-4 = assay: Antitumor activity against human MOLT4 cells after 48 hrs by MTT assay; conditions: MOLT-4, 48 h
[1] = Antitumor activity against human Hs 578T cells after 48 hrs by MTT assay
HCT-116 = assay: Antitumor activity against human HCT116 cells after 48 hrs by MTT assay; conditions: HCT-116, 48 h
KM12 = assay: Antitumor activity against human KM12 cells after 48 hrs by MTT assay; conditions: KM12, 48 h
U-251 = assay: Antitumor activity against human U251 cells after 48 hrs by MTT assay; conditions: U-251, 48 h
HL-60(TB) = assay: Antitumor activity against human HL-60(TB) cells after 48 hrs by MTT assay; conditions: HL-60, 48 h
HOP-62 = assay: Antitumor activity against human HOP62 cells after 48 hrs by MTT assay; conditions: HOP-62, 48 h
SF-295 = assay: Antitumor activity against human SF295 cells after 48 hrs by MTT assay; conditions: SF-295, 48 h
SN12C = assay: Antitumor activity against human SN12C cells after 48 hrs by MTT assay
A498 = assay: Antitumor activity against human A498 cells after 48 hrs by MTT assay; conditions: A498, 48 h
Procedure, shortened: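 Cells grown at 37 °C in humidified 5% CO2, seeded at 1×10^4 cells/well, and allowed to attach for 24 h. They were then exposed to a range of concentrations for 48 h, washed with PBS, and given 1 mg/ml MTT for 2 h. Formazan was dissolved in DMSO and read at 570 nm.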

NCI-H322M = assay: Antitumor activity against human NCI-H322M cells after 48 hrs by MTT assay
UACC-257 = assay: Antitumor activity against human UACC257 cells after 48 hrs by MTT assay; conditions: UACC-257, 48 h
MCF7 = assay: Antitumor activity against human MCF7 cells after 48 hrs by MTT assay; conditions: MCF7, 48 h
SK-MEL-5 = assay: Antitumor activity against human SK-MEL-5 cells after 48 hrs by MTT assay; conditions: SK-MEL-5, 48 h
RXF 393 = assay: Antitumor activity against human RXF393 cells after 48 hrs by MTT assay; conditions: RXF 393, 48 h
OVCAR-8 = assay: Antitumor activity against human OVCAR8 cells after 48 hrs by MTT assay; conditions: OVCAR-8, 48 h
SNB-75 = assay: Antitumor activity against human SNB75 cells after 48 hrs by MTT assay; conditions: SNB-75, 48 h
SK-MEL-2 = assay: Antitumor activity against human SK-MEL-2 cells after 48 hrs by MTT assay; conditions: SK-MEL-2, 48 h
HOP-92 = assay: Antitumor activity against human HOP92 cells after 48 hrs by MTT assay; conditions: HOP-92, 48 h
SNB-19 = assay: Antitumor activity against human SNB19 cells after 48 hrs by MTT assay; conditions: SNB-19, 48 h
EKVX = assay: Antitumor activity against human EKVX cells after 48 hrs by MTT assay
HCC 2998 = assay: Antitumor activity against human HCC2998 cells after 48 hrs by MTT assay; conditions: HCC 2998, 48 h
SK-MEL-28 = assay: Antitumor activity against human SK-MEL-28 cells after 48 hrs by MTT assay; conditions: SK-MEL-28, 48 h
[2] = read-out: pLC50 (the source's name) (converted)

Compound: OCc1ccc(-c2nn(Cc3ccccc3)c3cc[se]c23)o1
- GI50 (HT-29): 33.9 µM
- CC50 (HT-29; [2]): > 100 µM
- TGI (HT-29; read-out: pTGI): > 100 µM
- GI50 (TK-10; read-out: pGI50 (converted)): 1.7 µM
- CC50 (TK-10; [2]): > 100 µM
- TGI (TK-10; read-out: pTGI): > 100 µM
- GI50 (UACC-62): 2.19 µM
- CC50 (UACC-62; [2]): > 100 µM
- TGI (UACC-62; read-out: pTGI (converted)): 55 µM
- GI50 (786-0; read-out: pGI50 (converted)): 33.1 µM
- CC50 (786-0; [2]): > 100 µM
- TGI (786-0; read-out: pTGI): > 100 µM
- GI50 (T47D): 21.4 µM
- CC50 (T47D; [2]): > 100 µM
- TGI (T47D; read-out: pTGI (converted)): 89.1 µM
- GI50 (SF-268): 40.7 µM
- CC50 (SF-268; [2]): > 100 µM
- TGI (SF-268; read-out: pTGI): > 100 µM
- GI50 (DU-145; read-out: pGI50 (converted)): 45.7 µM
- CC50 (DU-145; [2]): > 100 µM
- TGI (DU-145; read-out: pTGI): > 100 µM
- GI50 (UO-31; read-out: pGI50 (converted)): 41.7 µM
- CC50 (UO-31; [2]): > 100 µM
- TGI (UO-31; read-out: pTGI): > 100 µM
- GI50 (MOLT-4): 22.9 µM
- CC50 (MOLT-4; [2]): > 100 µM
- GI50 [1]: 20 µM
- CC50 [1, 2]: > 100 µM
- TGI ([1]; read-out: pTGI (converted)): 74.1 µM
- GI50 (HCT-116): 18.2 µM
- CC50 (HCT-116; [2]): > 100 µM
- TGI (HCT-116; read-out: pTGI): > 100 µM
- GI50 (KM12): 49 µM
- CC50 (KM12; [2]): > 100 µM
- TGI (KM12; read-out: pTGI): > 100 µM
- GI50 (U-251): 27.5 µM
- CC50 (U-251; [2]): > 100 µM
- TGI (U-251; read-out: pTGI): > 100 µM
- GI50 (HL-60(TB)): 19.5 µM
- CC50 (HL-60(TB); [2]): > 100 µM
- TGI (HL-60(TB); read-out: pTGI (converted)): 49 µM
- GI50 (HOP-62): 39.8 µM
- CC50 (HOP-62; [2]): > 100 µM
- TGI (HOP-62; read-out: pTGI): > 100 µM
- GI50 (SF-295): 19.1 µM
- CC50 (SF-295; [2]): > 100 µM
- TGI (SF-295; read-out: pTGI (converted)): 63.1 µM
- GI50 (SN12C; read-out: pGI50 (converted)): 43.6 µM
- CC50 (SN12C; [2]): > 100 µM
- TGI (SN12C; read-out: pTGI): > 100 µM
- GI50 (A498; read-out: pGI50 (converted)): 0.162 µM
- CC50 (A498; read-out: pLC50 (converted)): 0.631 µM
- TGI (A498; read-out: pTGI): 0.324 µM
- GI50 (NCI-H322M): 40.7 µM
- CC50 (NCI-H322M; [2]): > 100 µM
- TGI (NCI-H322M; read-out: pTGI): > 100 µM
- GI50 (UACC-257): 18.2 µM
- CC50 (UACC-257; [2]): > 97.7 µM
- TGI (UACC-257; read-out: pTGI (converted)): 41.7 µM
- GI50 (MCF7; read-out: pGI50 (converted)): 11.2 µM
- CC50 (MCF7; [2]): > 100 µM
- TGI (MCF7; read-out: pTGI): > 100 µM
- GI50 (SK-MEL-5): 31.6 µM
- CC50 (SK-MEL-5; [2]): > 100 µM
- TGI (SK-MEL-5; read-out: pTGI (converted)): 89.1 µM
- GI50 (RXF 393; read-out: pGI50 (converted)): 11.5 µM
- CC50 (RXF 393; [2]): > 100 µM
- TGI (RXF 393; read-out: pTGI): 51.3 µM
- GI50 (OVCAR-8; read-out: pGI50 (converted)): 55 µM
- CC50 (OVCAR-8; [2]): > 100 µM
- TGI (OVCAR-8; read-out: pTGI): > 100 µM
- GI50 (SNB-75): 22.4 µM
- CC50 (SNB-75; [2]): > 100 µM
- TGI (SNB-75; read-out: pTGI (converted)): 100 µM
- GI50 (SK-MEL-2): 35.5 µM
- CC50 (SK-MEL-2; [2]): > 100 µM
- TGI (SK-MEL-2; read-out: pTGI): > 100 µM
- GI50 (HOP-92): 18.2 µM
- CC50 (HOP-92; [2]): > 100 µM
- TGI (HOP-92; read-out: pTGI (converted)): 79.4 µM
- GI50 (SNB-19): 49 µM
- CC50 (SNB-19; [2]): > 100 µM
- TGI (SNB-19; read-out: pTGI): > 100 µM
- GI50 (EKVX): 33.1 µM
- CC50 (EKVX; [2]): > 100 µM
- TGI (EKVX; read-out: pTGI): > 100 µM
- GI50 (HCC 2998): 32.4 µM
- CC50 (HCC 2998; [2]): > 100 µM
- TGI (HCC 2998; read-out: pTGI): > 100 µM
- GI50 (SK-MEL-28): 28.8 µM
- CC50 (SK-MEL-28; [2]): > 100 µM
- TGI (SK-MEL-28; read-out: pTGI (converted)): 91.2 µM
